Test results as given in ChEMBL document CHEMBL1800054, “Thiazolides as novel antiviral agents. 1. Inhibition of hepatitis B virus replication” (J Med Chem, 2011).

Columns and labels:
[1] = Cytotoxicity against human HepG2(2.2.15) cells after 24 hrs by neutral red dye uptake assay; format: cell-based; conditions: for CC50: hepg2 2.2.15, 24 h; for CC50 at 24 h: HepG2(2.2.15) cells
Procedure, shortened: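 Confluent chronically HBV-producing 2.2.15 cultures given nine consecutive daily doses of compound; neutral red dye uptake read 24 hr after the last dose.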

Hepatitis B virus [2] = assay: Antiviral activity against Hepatitis B virus infected in human HepG2(2.2.15) cells assessed as decrease in intracellular viral DNA measured 24 hrs after last dose; format: functional, organism-based; conditions: HepG2 2.2.15, 24 h
Procedure, shortened: (§1)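 Confluent 2.2.15 cells (HepG2 line chronically producing HBV) in 96-well culture; nine consecutive daily doses of compound. HBV DNA (extracellular virion or intracellular replication intermediates) quantified by blot hybridization 24 hr after the last dose. Cytotoxicity measured by neutral red uptake 24 hr after the last dose.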

Hepatitis B virus [3] = assay: Antiviral activity against Hepatitis B virus infected in human HepG2(2.2.15) cells assessed as decrease in extracellular viral DNA measured 24 hrs after last dose; format: functional, organism-based; conditions: HepG2 2.2.15, 24 h; procedure, shortened: as §1
[4] = Selectivity index, ratio CC50 for human HepG2(2.2.15) cells to EC90 for decrease in extracellular viral DNA in Hepatitis B virus infected human HepG2(2.2.15) cells; format: toxicity; conditions: read-out: Selectivity Index
Procedure, shortened: (§2)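 Ratio of CC50 to EC90 in confluent 2.2.15 cells treated with nine consecutive daily doses. Both read 24 hr after the last dose. CC50 = concentration halving neutral red uptake versus untreated cultures. EC values were run in triplicate.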

[5] = Selectivity index, ratio CC50 for human HepG2(2.2.15) cells to EC90 for decrease in intracellular viral DNA in Hepatitis B virus infected human HepG2(2.2.15) cells; format: toxicity, cell-based; conditions: read-out: Selectivity Index; procedure, shortened: as §2
Plasma [6] = assay: Protein binding in human plasma; format: ADME, cell-free
Plasma [7] = assay: Metabolic stability in human plasma assessed as plasma esterase-induced compound deacetylation; format: ADME, cell-free
[8] = Metabolic stability in human liver S9 fraction assessed as compound remaining after 60 mins; format: ADME, subcellular; conditions: read-out: Stability
Procedure, shortened: (§3)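 Incubated 60 minutes with human liver microsomes or S9 fraction; read-out is percent of parent compound remaining.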

[9] = Metabolic stability in human liver microsomes assessed as compound remaining after 60 mins; format: ADME, Microsome; conditions: read-out: Stability; procedure, shortened: as §3
[10] = Protein binding in plasma; format: ADME, cell-free; conditions: read-out: PPB
Plasma [11] = assay: Metabolic stability in human plasma after 1 hr; format: ADME, cell-free
Procedure, shortened: (§4)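 Incubated 1 hour in human whole blood or plasma, then stability assessed.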

Blood = assay: Metabolic stability in human blood after 1 hr; format: ADME, tissue-based; procedure, shortened: as §4
[12] = Inhibition of CYP450; format: ADME
Procedure, shortened: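 Screened for inhibition against a panel of 14 CYP isozymes.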

Structure (SMILES) | CC50 [1] | EC50 (Hepatitis B virus [2]) | EC90 (Hepatitis B virus [2]) | EC50 (Hepatitis B virus [3]) | EC90 (Hepatitis B virus [3]) | selectivity ratio [4] | selectivity ratio [5] | CC50 at 24 h [1] | other results
Cc1cccc(C(=O)Nc2ncc(Cl)s2)c1O | 100 µM | > 10 µM | > 10 µM | > 10 µM | > 10 µM | – | – | – | –
COC(=O)c1cnc(NC(=O)c2ccccc2O)s1 | 15 µM | – | – | > 10 µM | > 10 µM | – | – | – | –
Cc1cc([N+](=O)[O-])c(Cl)cc1NC(=O)c1ccccc1O | 89 µM | 0.66 µM | 1.7 µM | 0.28 µM | 0.73 µM | 122 | 52 | – | –
CC(=O)Nc1cnc(NC(=O)c2ccccc2O)s1 | – | > 10 µM | > 10 µM | > 10 µM | > 10 µM | – | – | > 100 µM | –
O=C(Nc1ccc([N+](=O)[O-])cc1)c1ccccc1O | – | – | – | > 10 µM | > 10 µM | – | – | > 100 µM | –
CC(=O)Oc1ccccc1C(=O)Nc1cc(C(F)(F)F)cc(C(F)(F)F)c1 | – | – | – | 3.8 µM | 14 µM | > 7.1 | – | > 100 µM | –
O=C(Nc1ncc([N+](=O)[O-])s1)c1ccccc1O [TIZOXANIDE] | – | 0.46 µM | 1.2 µM | 0.15 µM | 0.58 µM | > 172 | > 83 | > 100 µM | PPB (Plasma [6]): > 95%
Cc1ccc(C(=O)Nc2ncc(Cl)s2)c(O)c1 | – | 2.7 µM | 6.3 µM | 1 µM | 3.3 µM | > 30 | > 16 | 100 µM | –
O=C(Nc1ncc(Br)s1)c1cc(Cl)ccc1O | 45 µM | 3.5 µM | 11 µM | 0.21 µM | 1.1 µM | 41 | 4.1 | – | –
CCOC(=O)Oc1ccccc1C(=O)Nc1ncc([N+](=O)[O-])s1 | 9.9 µM | 0.54 µM | 1.8 µM | 0.21 µM | 0.69 µM | 13 | 5.5 | – | –
CC(=O)Oc1ccccc1C(=O)Nc1ncc([N+](=O)[O-])s1 [NITAZOXANIDE] | – | 0.59 µM | – | 0.12 µM | – | – | – | > 100 µM | PPB (Plasma [6]): > 95%; t1/2 (Plasma [7]): 6 min
Cc1ccc(O)c(C(=O)Nc2ncc(Cl)s2)c1 | – | 0.9 µM | 2 µM | 0.33 µM | 0.83 µM | > 120 | > 51 | 100 µM | remaining at 1 h [8]: 6%; remaining at 1 h [9]: 16%; fraction unbound [10]: < 0.01; Stability (Plasma [11]): Stable; Stability (Blood): Stable; inhibition (INH) [12]: Not Active
O=C(Nc1nc(-c2ccccc2)cs1)c1cccc(Cl)c1O | – | – | – | 0.15 µM | 0.6 µM | > 166 | – | > 100 µM | –
CS(=O)(=O)c1cnc(NC(=O)c2ccccc2O)s1 | – | > 10 µM | – | > 10 µM | > 10 µM | – | – | > 100 µM | –
O=C(Nc1nccs1)c1ccccc1O | 16 µM | – | – | > 10 µM | > 10 µM | – | – | – | –
O=C(Nc1ccc(Cl)cc1)c1ccccc1O | – | – | – | > 10 µM | > 10 µM | – | – | > 100 µM | –
Cc1cccc(C(=O)Nc2nc(-c3ccccc3)cs2)c1O | – | 7.8 µM | 30 µM | 0.22 µM | 0.73 µM | > 137 | 3.3 | > 100 µM | –

Structure (SMILES) | CC50 [1] | EC50 (Hepatitis B virus [2]) | EC90 (Hepatitis B virus [2]) | EC50 (Hepatitis B virus [3]) | EC90 (Hepatitis B virus [3]) | selectivity ratio [4] | selectivity ratio [5] | CC50 at 24 h [1] | other results
O=C(Nc1ncc(Cl)s1)c1ccccc1O | 38 µM | 1 µM | 2.9 µM | 0.33 µM | 0.89 µM | 43 | 13 | – | –
CS(=O)(=O)c1csc(NC(=O)c2ccccc2O)n1 | – | – | – | > 10 µM | > 10 µM | – | – | > 100 µM | –
CC(=O)Oc1ccccc1C(=O)Nc1ccc(Br)cc1 | – | 2.1 µM | 6.8 µM | 0.76 µM | 3 µM | > 33 | > 15 | > 100 µM | –
O=C(Nc1ncc(Br)s1)c1ccc(F)cc1O | 12 µM | – | – | 2.1 µM | 5.6 µM | 2.1 | – | – | –
O=C(Nc1ccc([N+](=O)[O-])cc1Cl)c1cc(Cl)ccc1O [NICLOSAMIDE] | – | – | – | – | > 10 µM | – | – | > 100 µM | –
N#Cc1cnc(NC(=O)c2ccccc2O)s1 | – | 5.5 µM | 14 µM | 3.2 µM | 9.4 µM | > 11 | > 7.1 | > 100 µM | –
CC(=O)Oc1ccccc1C(=O)Nc1ccc(I)cc1 | – | 0.73 µM | 3.3 µM | 0.2 µM | 1.2 µM | > 83 | > 30 | > 100 µM | –
CC(C)c1cnc(NC(=O)c2ccccc2O)s1 | – | > 10 µM | > 10 µM | > 10 µM | > 10 µM | – | – | > 100 µM | –
O=C(Nc1ncc(Br)s1)c1cccc(Cl)c1O | 30 µM | 0.59 µM | 3.9 µM | 0.32 µM | 2 µM | 15 | 7.7 | – | –
O=C(Nc1cc(C(F)(F)F)ccc1Cl)c1ccccc1O | – | – | – | 3.7 µM | 13 µM | – | – | > 100 µM | –
Cc1cccc(C(=O)Nc2ncc(Br)s2)c1O | – | 7.6 µM | 22 µM | 3.5 µM | 9 µM | > 11 | > 4.5 | > 100 µM | –
CC(=O)Oc1ccccc1C(=O)Nc1ccc(Cl)cc1 | – | – | – | 3.5 µM | 9.7 µM | 11 | – | > 100 µM | –
O=C(Nc1ncc(Br)s1)c1ccccc1O | – | 2.9 µM | 8.7 µM | 1.2 µM | 4 µM | > 25 | > 12 | > 100 µM | –
O=C(Nc1ncc(-c2ccc(Cl)cc2)s1)c1ccccc1O | – | > 10 µM | > 10 µM | > 10 µM | > 10 µM | – | – | > 100 µM | –
O=C(Nc1ncc(C(F)(F)F)s1)c1ccccc1O | – | 9.1 µM | 27 µM | 3.8 µM | 11 µM | > 9.1 | > 3.7 | > 100 µM | –
O=C(Nc1ncc(F)s1)c1ccccc1O | 51 µM | – | – | 3.1 µM | 12 µM | 4.3 | – | – | –
O=C(Nc1nc(-c2ccccc2)cs1)c1ccccc1O | 22 µM | – | – | 5.6 µM | 21 µM | 1 | – | – | –
